How the values were obtained:
[1] = tested on: Rattus norvegicus; assay: Antiallergic activity in rat assessed as inhibition of egg albumin-induced passive cutaneous anaphylaxis at 10 mg/kg, iv treated for 30 secs followed by egg albumin-challenge measured after 30 mins relative to control; type: functional; details: 0.5 h
[2] = tested on: Rattus norvegicus; assay: Antiallergic activity in rat assessed as inhibition of egg albumin-induced passive cutaneous anaphylaxis at 5 mg/kg, iv treated for 30 secs followed by egg albumin-challenge measured after 30 mins relative to control; type: functional; details: 0.5 h
[3] = tested on: Rattus norvegicus; assay: Antiallergic activity in iv dosed rat assessed as inhibition of egg albumin-induced passive cutaneous anaphylaxis treated for 30 secs followed by egg albumin-challenge measured after 30 mins; type: functional; details: 0.5 h, read-out: ID50 (the source's name)
[4] = tested on: Rattus norvegicus; assay: Antiallergic activity in rat assessed as inhibition of egg albumin-induced passive cutaneous anaphylaxis at 25 mg/kg, po treated for 15 mins followed by egg albumin-challenge measured after 30 mins relative to control; type: functional
Outline: (§1)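 Oral PCA in rats: intradermal antiserum at four back sites (dose giving ~12×12 mm wheal), compound po 48 h later, 15 min before iv challenge with 0.5 mL saline containing 5 mg Evans blue plus 5 mg egg albumin; skin bluing read 30 min after challenge on two axes per wheal; six rats per dose versus ≥6 vehicle controls; percent inhibition from mean wheal size, one-sided t test.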

[5] = tested on: Rattus norvegicus; assay: Antiallergic activity in rat assessed as inhibition of egg albumin-induced passive cutaneous anaphylaxis at 0.5 mg/kg, iv treated for 30 secs followed by egg albumin-challenge measured after 30 mins relative to control; type: functional; details: 0.5 h
[6] = tested on: Rattus norvegicus; assay: Antiallergic activity in po dosed rat assessed as inhibition of egg albumin-induced passive cutaneous anaphylaxis treated for 15 mins followed by egg albumin-challenge measured after 30 mins; type: functional; details: read-out: ID50 (the source's name); outline: as §1
[7] = Antiallergic activity in passively sensitized rhesus monkey lungs assessed as inhibition of antigen-induced histamine release at 1 x 10^-4 M by fluorometric analysis relative to control; type: functional, Macaca mulatta, Lung
Outline: (§2)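 Passively sensitized fragmented lung from a young adult male rhesus monkey, challenged with IgE-antihuman IgE; histamine release measured fluorometrically and SRS-A estimated by guinea pig ileum bioassay; inhibition relative to control; replicates given as number of separate lung preparations.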

[8] = Antiallergic activity in passively sensitized rhesus monkey lungs assessed as inhibition of antigen-induced histamine release at 1 x 10^-5 M by fluorometric analysis relative to control; type: functional, Macaca mulatta, Lung; outline: as §2
[9] = Antiallergic activity in passively sensitized rhesus monkey lungs assessed as inhibition of antigen-induced slow reacting substance of anaphylaxis release at 1 x 10^-4 M relative to control; type: functional, Macaca mulatta, Lung; outline: as §2
[10] = Antiallergic activity in passively sensitized rhesus monkey lungs assessed as inhibition of antigen-induced slow reacting substance of anaphylaxis release at 1 x 10^-5 M relative to control; type: functional, Macaca mulatta, Lung; outline: as §2

CC(=O)C1=C(O)/C(=C(\C)Nc2ccccc2)C(=O)OC1=O
inhibition in vivo at 10 mg/kg [1]: 76%

CC(=O)C1=C(O)/C(=C(\C)Nc2ccccc2Cl)C(=O)OC1=O
inhibition in vivo at 10 mg/kg [1]: 36%

CC(=O)C1=C(O)/C(=C(\C)Nc2cccc(Cl)c2)C(=O)OC1=O
inhibition in vivo at 10 mg/kg [1]: 74%

CC(=O)C1=C(O)/C(=C(\C)Nc2ccc(Cl)cc2)C(=O)OC1=O
inhibition in vivo at 10 mg/kg [1]: 84%

CC(=O)C1=C(O)/C(=C(\C)Nc2ccc(F)cc2)C(=O)OC1=O
inhibition in vivo at 10 mg/kg [1]: 54%

CC(=O)C1=C(O)/C(=C(\C)Nc2ccc([N+](=O)[O-])cc2)C(=O)OC1=O
inhibition in vivo at 10 mg/kg [1]: 17%

CCOC(=O)c1ccccc1N/C(C)=C1\C(=O)OC(=O)C(C(C)=O)=C1O
inhibition in vivo at 5 mg/kg [2]: 18%

COC(=O)c1ccc(N/C(C)=C2\C(=O)OC(=O)C(C(C)=O)=C2O)cc1
inhibition in vivo at 5 mg/kg [2]: 6%

CC(=O)C1=C(O)/C(=C(\C)Nc2ccc(C)cc2)C(=O)OC1=O
inhibition in vivo at 10 mg/kg [1]: 33%

CC(=O)C1=C(O)/C(=C(\C)Nc2ccccc2O)C(=O)OC1=O
ED50 [3]: 2.8 mg/kg | inhibition in vivo at 25 mg/kg [4]: -12%

CC(=O)C1=C(O)/C(=C(\C)Nc2cccc(O)c2)C(=O)OC1=O
ED50 [3]: 1.6 mg/kg | inhibition in vivo at 25 mg/kg [4]: 0%

CCCC(=O)Oc1ccc(N/C(C)=C2\C(=O)OC(=O)C(C(C)=O)=C2O)cc1
ED50 [3]: 1.5 mg/kg

CCCCC(=O)Oc1ccc(N/C(C)=C2\C(=O)OC(=O)C(C(C)=O)=C2O)cc1
inhibition in vivo at 0.5 mg/kg [5]: 34% | inhibition in vivo at 25 mg/kg [4]: 36%

CCCCCC(=O)Oc1ccc(N/C(C)=C2\C(=O)OC(=O)C(C(C)=O)=C2O)cc1
ED50 [3]: 12.1 mg/kg

COc1ccc(N/C(C)=C2\C(=O)OC(=O)C(C(C)=O)=C2O)cc1
inhibition in vivo at 5 mg/kg [2]: 27%

CC(=O)C1=C(O)/C(=C(\C)Nc2ccc(OCC(=O)O)cc2)C(=O)OC1=O
ED50 [3]: 0.5 mg/kg | inhibition in vivo at 25 mg/kg [4]: 2%

CC(=O)C1=C(O)/C(=C(\C)Nc2ccc(S)cc2)C(=O)OC1=O
ED50 [3]: 1.9 mg/kg

CC(=O)C1=C(O)/C(=C(\C)Nc2ccccc2N)C(=O)OC1=O
ED50 [3]: 27.5 mg/kg

CC(=O)C1=C(O)/C(=C(\C)Nc2cccc(N)c2)C(=O)OC1=O
ED50 [3]: 0.3 mg/kg

CC(=O)C1=C(O)/C(=C(\C)Nc2ccc(N)cc2)C(=O)OC1=O
inhibition in vivo at 0.5 mg/kg [5]: 58% | inhibition in vivo at 25 mg/kg [4]: 23%

CC(=O)C1=C(O)/C(=C(\C)Nc2cccc(NC(=N)N)c2)C(=O)OC1=O.O=[N+]([O-])O
ED50 [3]: 0.9 mg/kg | inhibition in vivo at 25 mg/kg [4]: -7%

CC(=O)C1=C(O)/C(=C(\C)Nc2ccccc2NC=O)C(=O)OC1=O
inhibition in vivo at 0.5 mg/kg [5]: 52% | inhibition in vivo at 25 mg/kg [4]: 31%

CC(=O)C1=C(O)/C(=C(\C)Nc2ccc(NC=O)cc2)C(=O)OC1=O
inhibition in vivo at 0.5 mg/kg [5]: 49% | inhibition in vivo at 25 mg/kg [4]: -6%

CC(=O)Nc1ccc(N/C(C)=C2\C(=O)OC(=O)C(C(C)=O)=C2O)cc1
inhibition in vivo at 5 mg/kg [2]: 19%

CC(=O)C1=C(O)/C(=C(\C)Nc2cccc(NC(N)=O)c2)C(=O)OC1=O
inhibition in vivo at 0.5 mg/kg [5]: 45% | inhibition in vivo at 25 mg/kg [4]: 6%

CC(=O)C1=C(O)/C(=C(\C)Nc2ccc(NC(N)=O)cc2)C(=O)OC1=O
inhibition in vivo at 0.5 mg/kg [5]: 38% | inhibition in vivo at 25 mg/kg [4]: -17%

CCC(=O)Nc1cccc(N/C(C)=C2\C(=O)OC(=O)C(C(C)=O)=C2O)c1
ED50 [3]: 0.2 mg/kg | inhibition in vivo at 25 mg/kg [4]: 70%

CCC(=O)Nc1ccc(N/C(C)=C2\C(=O)OC(=O)C(C(C)=O)=C2O)cc1
ED50 [3]: 1.6 mg/kg

CC(=O)C1=C(O)/C(=C(\C)Nc2cccc(NC(=O)C(C)C)c2)C(=O)OC1=O
inhibition in vivo at 0.5 mg/kg [5]: 72% | inhibition in vivo at 25 mg/kg [4]: 46%

CC(=O)CCC(=O)Nc1cccc(N/C(C)=C2\C(=O)OC(=O)C(C(C)=O)=C2O)c1
ED50 [3]: 0.4 mg/kg

CC(=O)C1=C(O)/C(=C(\C)Nc2cccc(NS(=O)(=O)c3ccccc3)c2)C(=O)OC1=O
ED50 [3]: 1.3 mg/kg | inhibition in vivo at 25 mg/kg [4]: 7%

CC(=O)C1=C(O)/C(=C(\C)Nc2cccc(NS(N)(=O)=O)c2)C(=O)OC1=O
inhibition in vivo at 0.5 mg/kg [5]: 45% | inhibition in vivo at 25 mg/kg [4]: 13%

CC(=O)C1=C(O)/C(=C(\C)Nc2ccc(NS(N)(=O)=O)cc2)C(=O)OC1=O
ED50 [3]: 0.3 mg/kg | inhibition in vivo at 25 mg/kg [4]: 10%

CCOC(=O)Nc1cccc(N/C(C)=C2\C(=O)OC(=O)C(C(C)=O)=C2O)c1
ED50 [3]: 0.4 mg/kg

CC(=O)C1=C(O)/C(=C(\C)Nc2cc(N)cc(N)c2)C(=O)OC1=O
ED50 [3]: 0.5 mg/kg | ED50 [6]: 0.9 mg/kg

CC(=O)C1=C(O)/C(=C(\C)Nc2cccc(NC(=O)C(=O)C(=O)O)c2)C(=O)OC1=O
ED50 [3]: 0.03 mg/kg | inhibition in vivo at 25 mg/kg [4]: 21%

CC(=O)C1=C(O)/C(=C(\C)Nc2cccc(NC(=O)C(O)CO)c2)C(=O)OC1=O (stereo not given)
ED50 [3]: 0.05 mg/kg | inhibition in vivo at 25 mg/kg [4]: 55%

CC(=O)C1=C(O)/C(=C(\C)Nc2ccc(Cl)c(Cl)c2)C(=O)OC1=O
inhibition in vivo at 10 mg/kg [1]: 10%

CC(=O)Nc1cc(O)cc(N/C(C)=C2\C(=O)OC(=O)C(C(C)=O)=C2O)c1
inhibition (INH) [7]: 57% | inhibition (INH) [8]: 17% | inhibition (INH) [9]: 22% | inhibition (INH) [10]: 6% | ED50 [3]: 0.02 mg/kg | inhibition in vivo at 25 mg/kg [4]: 2%

CC(=O)Nc1cc(N)cc(N/C(C)=C2\C(=O)OC(=O)C(C(C)=O)=C2O)c1
inhibition (INH) [7]: 17% | inhibition (INH) [9]: 8% | ED50 [3]: 0.1 mg/kg | inhibition in vivo at 25 mg/kg [4]: 11%

CCCC(=O)Nc1cc(NC(=O)CCC)cc(N/C(C)=C2\C(=O)OC(=O)C(C(C)=O)=C2O)c1
ED50 [3]: 0.05 mg/kg | inhibition in vivo at 25 mg/kg [4]: 7%

CCOC(=O)Nc1cc(NC(=O)OCC)cc(N/C(C)=C2\C(=O)OC(=O)C(C(C)=O)=C2O)c1
ED50 [3]: 0.25 mg/kg | inhibition in vivo at 25 mg/kg [4]: -18%

CCOC(=O)C(=O)Nc1cc(NC(=O)C(=O)OCC)cc(N/C(C)=C2\C(=O)OC(=O)C(C(C)=O)=C2O)c1
ED50 [3]: 0.03 mg/kg | ED50 [6]: 6.5 mg/kg

CC(=O)C1=C(O)/C(=C(\C)Nc2cc(NC(=O)C(=O)O)cc(NC(=O)C(=O)O)c2)C(=O)OC1=O
ED50 [3]: 0.05 mg/kg | ED50 [6]: 19 mg/kg

CC(=O)C1=C(O)/C(=C(\C)Nc2cc(O)c(O)c(O)c2)C(=O)OC1=O
ED50 [3]: 0.4 mg/kg | inhibition in vivo at 25 mg/kg [4]: -3%

CC(=O)C1=C(O)/C(=C(\C)Nc2c(Cl)cccc2Cl)C(=O)OC1=O
inhibition in vivo at 10 mg/kg [1]: 3%

CC(=O)Nc1ccc(O)c(N/C(C)=C2\C(=O)OC(=O)C(C(C)=O)=C2O)c1
inhibition in vivo at 0.5 mg/kg [5]: 40% | inhibition in vivo at 25 mg/kg [4]: 4%

CC(=O)C1=C(O)/C(=C(\C)Nc2cc(O)ccc2N)C(=O)OC1=O
inhibition in vivo at 5 mg/kg [2]: 47%

COc1ccc(N(C)/C(C)=C2\C(=O)OC(=O)C(C(C)=O)=C2O)cc1
inhibition in vivo at 5 mg/kg [2]: 37%

CC(=O)C1=C(O)/C(=C(\C)N(C)c2ccc(O)cc2)C(=O)OC1=O
inhibition in vivo at 5 mg/kg [2]: 42%

CC(=O)C1=C(O)/C(=C(\C)N)C(=O)OC1=O
inhibition in vivo at 5 mg/kg [2]: 17%

CC(=O)c1c(O)oc(=O)c(C(C)=O)c1O
ED50 [3]: 14 mg/kg

CCC(=O)c1c(O)oc(=O)c(C(=O)CC)c1O
inhibition in vivo at 10 mg/kg [1]: 39%

CCCC(=O)c1c(O)oc(=O)c(C(=O)CCC)c1O
inhibition in vivo at 10 mg/kg [1]: 3%

CCCCC(=O)c1c(O)oc(=O)c(C(=O)CCCC)c1O
inhibition in vivo at 10 mg/kg [1]: 69%

CC(C)CC(=O)c1c(O)oc(=O)c(C(=O)CC(C)C)c1O
inhibition in vivo at 10 mg/kg [1]: 23%

CCCCCC(=O)c1c(O)oc(=O)c(C(=O)CCCCC)c1O
ED50 [3]: 6 mg/kg

CCCCCCC(=O)c1c(O)oc(=O)c(C(=O)CCCCCC)c1O
inhibition in vivo at 10 mg/kg [1]: 27%

Source: ChEMBL document CHEMBL3244146, “Pyranenamines: a new series of antiallergic compounds” (1979)
